{"data": "Experimental data collected from several papers", "note": "Lines come from different studies, so protocols differ."}
{"SMILES": "Nc1ccn([C@@H]2O[C@H](CO)[C@@H](O)C2(F)F)c(=O)n1", "target or system": "Influenza A virus", "test": "viral replication, inhibitor, ELISA", "system": "MDCK, H1N1", "conditions": "24 h", "measurement": "IC50", "value": "0.64 µM"}
{"SMILES": "CC[C@H](C)C[C@H](C)CCCCCCCCC(=O)N[C@H]1C[C@@H](O)[C@@H](NCCN)NC(=O)[C@@H]2[C@@H](O)CCN2C(=O)[C@H]([C@H](O)CCN)NC(=O)[C@H]([C@H](O)[C@@H](O)c2ccc(O)cc2)NC(=O)[C@@H]2C[C@@H](O)CN2C(=O)[C@H]([C@@H](C)O)NC1=O", "target or system": "Pichia kudriavzevii", "test": "microbial killing, broth dilution", "system": "ATCC14243", "conditions": "48 h", "measurement": "MFC", "value": "4 µg/mL"}
{"SMILES": "N.N.[Cl][Pt][Cl]", "target or system": "SU-DHL-8", "test": "cell growth or viability, ATP luminescence", "conditions": "10 µM, 72 h", "measurement": "inhibition", "value": "100%"}
{"SMILES": "O=c1c2ccccc2[se]n1-c1ccccc1", "target or system": "Enterovirus A", "test": "viral replication", "system": "Vero, EV71", "conditions": "48 h", "measurement": "IC50", "value": "7.1 µM"}
{"SMILES": "Sc1ncnc2nc[nH]c12", "target or system": "Influenza A virus", "test": "viral replication, inhibitor, ELISA", "system": "MDCK, H1N1", "conditions": "24 h", "measurement": "IC50", "value": "11.3 µM"}
{"SMILES": "CC1=CC(=O)c2c(O)cccc2C1=O", "target or system": "HuCC-A1", "test": "cell growth or viability, MTT", "measurement": "IC50", "value": "10.8 µM"}
{"SMILES": "Nc1ncn([C@@H]2O[C@H](CO)[C@@H](O)[C@H]2O)c(=O)n1", "target or system": "Influenza A virus", "test": "viral replication, inhibitor, ELISA", "system": "MDCK, H1N1", "conditions": "24 h", "measurement": "IC50", "value": "3.42 µM"}
{"SMILES": "CN[C@H](CC(C)C)C(=O)N[C@H]1C(=O)N[C@@H](CC(N)=O)C(=O)N[C@H]2C(=O)N[C@H]3C(=O)N[C@H](C(=O)N[C@H](C(=O)O)c4cc(O)cc(O)c4-c4cc3ccc4O)[C@H](O)c3ccc(c(Cl)c3)Oc3cc2cc(c3O[C@@H]2O[C@H](CO)[C@@H](O)[C@H](O)[C@H]2O[C@H]2C[C@](C)(N)[C@H](O)[C@H](C)O2)Oc2ccc(cc2Cl)[C@H]1O", "target or system": "Enterococcus", "test": "microbial growth, broth dilution", "system": "VRE", "measurement": "MIC", "value": "> 64 µg/mL"}
{"SMILES": "N=C(CC(O)c1cc2c(F)cc(F)cc2c2cc(C(F)(F)F)ccc12)Nc1ccc(Br)cc1 (stereo not shown)", "target or system": "Plasmodium knowlesi", "test": "parasite growth, SYBR Green", "measurement": "IC50", "value": "0.0033 µM"}
{"SMILES": "COC(=O)OCOc1c2n(ccc1=O)N([C@@H]1c3ccccc3SCc3c1ccc(F)c3F)[C@@H]1COCCN1C2=O", "target or system": "Influenza A virus", "test": "viral replication, inhibitor", "system": "H1N1 PR/8", "measurement": "EC50", "value": "0.00757 µM"}
{"SMILES": "O=c1[nH]cc(F)c(=O)[nH]1", "target or system": "Influenza A virus", "test": "viral replication, inhibitor, ELISA", "system": "MDCK, H1N1", "conditions": "24 h", "measurement": "IC50", "value": "50.4 µM"}
{"SMILES": "N=C(CC(O)c1cc2c(F)cc(F)cc2c2cc(C(F)(F)F)ccc12)Nc1cccc(F)c1 (stereo not shown)", "target or system": "Plasmodium knowlesi", "test": "parasite growth, SYBR Green", "measurement": "IC50", "value": "0.0064 µM"}
{"SMILES": "NC(=O)c1nc(F)c[nH]c1=O", "target or system": "Influenza A virus", "test": "viral replication, inhibitor", "system": "MDCK, H1N1 WSN", "measurement": "EC50", "value": "1.57 µM"}
